Data on one compound can be found in ChEMBL document CHEMBL3526077, “Prediction of human metabolism of FK3453 by aldehyde oxidase using chimeric mice transplanted with human or rat hepatocytes” (Drug Metab Dispos, 2012).

Data set [1] can be described thus: Cmax in chimeric mouse transplanted with human hepatocytes at 3 mg/kg, po. Type of data set: ADME, organism-based, Hepatocyte. More on the design: dose 3 mg/kg, route oral. An outline of the steps:
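Single 3 mg/kg oral dose of compound in 50% PEG400 with equimolar HCl in saline to h-PXB or r-PXB mice (n=3~4). Orbital-vein blood (heparinized) taken over 0–6 hr; plasma stored at -30°C and assayed by LC/MS/MS. Non-compartmental analysis: Cmax from observed values, AUC by trapezoidal rule extrapolated to infinity, CLoral = Dose/AUCpo.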

The nature of data set [2]: Half life in rat at 3 mg/kg, iv. Type of data set: ADME, organism-based. On the set-up: dose 3 mg/kg, route intravenous. The settings on record: in vivo.
The nature of data set [3]: Half life in chimeric mouse transplanted with rat hepatocytes at 3 mg/kg, iv. Type of data set: ADME, organism-based, Hepatocyte. On the set-up: dose 3 mg/kg, route intravenous. A digest of the protocol:
(§1)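 Single 3 mg/kg intravenous dose in 10% DMSO, 10% PEG400 with equimolar HCl in saline to h-PXB or r-PXB mice (n=3~4). Orbital-vein plasma collected over 0–6 hr and measured by LC/MS/MS. Non-compartmental analysis; AUC by trapezoidal rule extrapolated to infinity; CLt = Dose/AUCiv.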

Data set [4] is described as follows: Total clearance in chimeric mouse transplanted with rat hepatocytes at 3 mg/kg, iv. The format is ADME, organism-based, Hepatocyte. On the set-up: dose 3 mg/kg, route intravenous. The settings on record: read-out: CLH. An outline of the steps: as §1
Data set [5] is described as follows: Total clearance in chimeric mouse transplanted with human hepatocytes at 3 mg/kg, iv. The format is ADME, organism-based, Hepatocyte. More on the design: dose 3 mg/kg, route intravenous. An outline of the steps: as §1
Data set [6] is described as follows: Half life in chimeric mouse transplanted with human hepatocytes at 3 mg/kg, iv. Type of data set: ADME, organism-based, Hepatocyte. On the set-up: dose 3 mg/kg, route intravenous. A digest of the protocol:
as §1

Data set [7] in a line: Intrinsic clearance in hepatocytes isolated from chimeric mouse transplanted with rat hepatocytes assessed as per million cells at 10 uM after 2 hrs by LC/MS/MS analysis. The settings on record: read-out: CLH. The format is ADME, cell-based, Hepatocyte. A digest of the protocol: (§2)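 Fresh hepatocytes from h-PXB mice (mouse cells removed with 66Z rat IgG and anti-rat IgG magnetic beads) or r-PXB mice, 1×10^6 cells/mL in serum-free Krebs-Henseleit buffer. Incubated with 10 μM compound (0.5% acetonitrile) at 37°C under 5% CO₂/95% O₂ with shaking, sampled 0–2 hr. Quenched with acetonitrile, analysed by LC/MS/MS, n=3. CLint derived from first-order depletion rate constant.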

Data set [8] can be described thus: Intrinsic clearance in hepatocytes isolated from chimeric mouse transplanted with human hepatocytes assessed as per million cells at 10 uM after 2 hrs by LC/MS/MS analysis. The format is ADME, cell-based, Hepatocyte. The settings on record: read-out: CLH. An outline of the steps: as §2
Data set [9] in a line: Drug excretion in feces of chimeric mouse transplanted with rat hepatocytes at 3 mg/kg, iv as single dose. Type of data set: ADME, organism-based, Hepatocyte. More on the design: dose 3 mg/kg, route intravenous. The settings on record: read-out: Drug excretion. An outline of the steps: (§3)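 After a 3 mg/kg i.v. dose, pooled urine and feces were collected from metabolic cages over 0–24 hr (n=3). Samples were homogenized in 10 volumes of water, mixed with acetonitrile and analysed by UPLC (UV 254 nm) and LC/MS/MS. Excretion expressed as % of dose.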

Data set [10] is described as follows: Drug excretion in urine of chimeric mouse transplanted with rat hepatocytes at 3 mg/kg, iv as single dose. Type of data set: ADME, organism-based, Hepatocyte. On the set-up: dose 3 mg/kg, route intravenous. The settings on record: read-out: Drug excretion. A digest of the protocol: as §3
Data set [11] deals with Mus musculus. Description: Drug metabolism in plasma of chimeric mouse transplanted with rat hepatocytes at 3 mg/kg, iv as single dose. The format is ADME, organism-based, Hepatocyte. On the set-up: dose 3 mg/kg, route intravenous. An outline of the steps:
(§4)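 Pooled plasma from h-PXB or r-PXB mice after a 3 mg/kg i.v. dose was mixed with an equal volume of acetonitrile and centrifuged. Metabolites were profiled by C18 UPLC with ammonium formate/acetonitrile gradient, UV 254 nm, and Orbitrap MS/MS. Scored as detected or not detected.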

The target in data set [12] is T1, aldehyde oxidase (Rattus norvegicus, UniProt Q9Z0U5).
T1 sequence (Q9Z0U5 whole entry): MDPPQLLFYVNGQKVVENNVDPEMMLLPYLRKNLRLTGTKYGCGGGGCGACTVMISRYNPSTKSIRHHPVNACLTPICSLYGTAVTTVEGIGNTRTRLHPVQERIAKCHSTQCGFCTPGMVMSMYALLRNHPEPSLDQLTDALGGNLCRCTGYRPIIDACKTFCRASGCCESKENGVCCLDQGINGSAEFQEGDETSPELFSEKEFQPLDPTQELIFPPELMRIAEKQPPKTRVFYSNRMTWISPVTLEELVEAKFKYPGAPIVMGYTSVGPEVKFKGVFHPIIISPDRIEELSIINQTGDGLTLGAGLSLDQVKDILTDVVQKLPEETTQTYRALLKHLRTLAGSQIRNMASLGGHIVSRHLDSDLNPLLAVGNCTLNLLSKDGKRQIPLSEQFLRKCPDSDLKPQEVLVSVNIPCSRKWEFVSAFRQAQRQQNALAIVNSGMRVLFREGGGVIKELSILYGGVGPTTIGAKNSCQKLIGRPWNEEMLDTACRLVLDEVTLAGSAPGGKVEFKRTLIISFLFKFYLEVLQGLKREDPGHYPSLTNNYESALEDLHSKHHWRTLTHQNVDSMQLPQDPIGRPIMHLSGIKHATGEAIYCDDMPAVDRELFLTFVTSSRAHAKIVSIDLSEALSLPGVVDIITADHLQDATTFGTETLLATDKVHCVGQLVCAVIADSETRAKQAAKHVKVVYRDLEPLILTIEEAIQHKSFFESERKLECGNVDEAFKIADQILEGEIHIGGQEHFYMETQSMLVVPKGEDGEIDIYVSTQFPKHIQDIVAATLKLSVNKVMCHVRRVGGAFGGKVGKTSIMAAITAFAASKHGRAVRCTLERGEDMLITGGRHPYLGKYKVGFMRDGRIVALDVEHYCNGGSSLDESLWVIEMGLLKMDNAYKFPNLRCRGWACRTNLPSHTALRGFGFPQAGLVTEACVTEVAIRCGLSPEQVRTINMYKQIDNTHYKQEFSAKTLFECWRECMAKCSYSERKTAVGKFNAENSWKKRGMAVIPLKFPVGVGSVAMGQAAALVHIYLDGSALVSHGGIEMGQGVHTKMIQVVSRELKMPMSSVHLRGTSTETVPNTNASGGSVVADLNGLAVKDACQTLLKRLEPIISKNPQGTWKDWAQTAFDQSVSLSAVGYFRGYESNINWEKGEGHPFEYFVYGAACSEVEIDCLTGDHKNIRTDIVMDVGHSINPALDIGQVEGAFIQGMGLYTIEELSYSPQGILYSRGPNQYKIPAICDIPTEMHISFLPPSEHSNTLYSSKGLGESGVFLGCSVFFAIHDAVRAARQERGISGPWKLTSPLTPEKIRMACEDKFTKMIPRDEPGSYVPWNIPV
Description: Activity of aldehyde oxidase in hepatocytes isolated from chimeric mouse transplanted with rat hepatocytes assessed as enzyme-mediated drug metabolism measured as compound remaining at 10 uM after 2 hrs by LC/MS/MS analysis. The settings on record: read-out: Stability. The format is ADME, cell-based, Hepatocyte. A digest of the protocol: as §2

Data set [13] can be described thus: Drug excretion in feces of chimeric mouse transplanted with human hepatocytes at 3 mg/kg, iv as single dose. Type of data set: ADME, organism-based, Hepatocyte. More on the design: dose 3 mg/kg, route intravenous. The settings on record: read-out: Drug excretion. An outline of the steps: as §3
Data set [14] can be described thus: Drug excretion in urine of chimeric mouse transplanted with human hepatocytes at 3 mg/kg, iv as single dose. More on the design: dose 3 mg/kg, route intravenous. The settings on record: read-out: Drug excretion. The format is ADME, organism-based, Hepatocyte. A digest of the protocol:
as §3

Data set [15] deals with Mus musculus. Description: Drug metabolism in plasma of chimeric mouse transplanted with human hepatocytes at 3 mg/kg, iv as single dose. The format is ADME, organism-based, Hepatocyte. More on the design: dose 3 mg/kg, route intravenous. An outline of the steps:
as §4

Data set [16] deals with T2, aldehyde oxidase (Homo sapiens, UniProt Q06278).
T2 sequence (Q06278 whole entry): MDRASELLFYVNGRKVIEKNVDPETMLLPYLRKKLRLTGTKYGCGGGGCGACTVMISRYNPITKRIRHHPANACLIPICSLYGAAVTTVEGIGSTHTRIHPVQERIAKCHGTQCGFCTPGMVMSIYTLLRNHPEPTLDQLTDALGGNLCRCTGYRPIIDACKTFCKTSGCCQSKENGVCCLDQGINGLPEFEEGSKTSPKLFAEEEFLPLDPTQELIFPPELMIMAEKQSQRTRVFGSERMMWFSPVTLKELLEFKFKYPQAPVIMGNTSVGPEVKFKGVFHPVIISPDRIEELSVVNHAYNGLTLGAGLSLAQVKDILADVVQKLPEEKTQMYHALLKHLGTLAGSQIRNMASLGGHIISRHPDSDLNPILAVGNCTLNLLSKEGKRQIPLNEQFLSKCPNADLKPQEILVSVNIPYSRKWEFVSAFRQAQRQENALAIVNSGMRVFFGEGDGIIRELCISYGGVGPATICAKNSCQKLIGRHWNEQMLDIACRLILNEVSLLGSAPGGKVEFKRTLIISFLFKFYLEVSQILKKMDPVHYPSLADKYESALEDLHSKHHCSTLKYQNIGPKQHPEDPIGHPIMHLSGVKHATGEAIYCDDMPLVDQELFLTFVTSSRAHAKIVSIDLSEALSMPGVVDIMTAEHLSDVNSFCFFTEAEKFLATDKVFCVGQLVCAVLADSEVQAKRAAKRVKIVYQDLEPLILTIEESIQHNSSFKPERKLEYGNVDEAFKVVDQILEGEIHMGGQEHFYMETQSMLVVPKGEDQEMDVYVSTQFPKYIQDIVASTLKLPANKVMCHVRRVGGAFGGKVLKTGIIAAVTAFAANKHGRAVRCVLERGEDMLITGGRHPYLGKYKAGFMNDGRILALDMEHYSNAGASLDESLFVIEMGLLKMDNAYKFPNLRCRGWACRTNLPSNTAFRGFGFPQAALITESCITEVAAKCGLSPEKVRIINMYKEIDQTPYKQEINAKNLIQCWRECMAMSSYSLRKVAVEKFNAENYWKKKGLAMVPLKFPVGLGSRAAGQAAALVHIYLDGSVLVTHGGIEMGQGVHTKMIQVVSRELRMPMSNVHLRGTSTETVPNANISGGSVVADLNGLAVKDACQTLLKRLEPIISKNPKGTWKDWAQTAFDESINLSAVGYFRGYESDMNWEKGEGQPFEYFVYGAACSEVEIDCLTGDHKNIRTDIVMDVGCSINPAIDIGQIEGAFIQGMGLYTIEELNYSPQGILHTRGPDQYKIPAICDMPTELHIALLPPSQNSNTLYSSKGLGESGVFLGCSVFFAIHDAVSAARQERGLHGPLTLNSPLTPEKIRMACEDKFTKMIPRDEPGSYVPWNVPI
Description: Activity of aldehyde oxidase in hepatocytes isolated from chimeric mouse transplanted with human hepatocytes assessed as enzyme-mediated drug metabolism measured as compound remaining at 10 uM after 2 hrs by LC/MS/MS analysis. The format is ADME, cell-based, Hepatocyte. The settings on record: read-out: Stability. A digest of the protocol:
as §2

Data set [17] in a line: Retention time of the compound by UV/mass spectrometry. The format is physicochemical. An outline of the steps:
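Retention time on Acquity BEH C18 column (1.7 µm, 2.1×100 mm). Mobile phase 5 mM ammonium formate with 5% acetonitrile against acetonitrile, at 0.2 mL/min. Gradient: 100:0 to 2.5 min, linear to 65:35 by 25 min, 10:90 to 27 min. Detection by UV at 254 nm and MS.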

A short description of data set [18]: Plasma protein binding in rat by equilibrium dialysis method. The settings on record: read-out: PPB (converted). Type of data set: ADME, cell-free. Background: In equilibrium dialysis only unbound substance equilibrates across the membrane.

The Cmax is the highest concentration seen after dosing. The term half-life denotes the time in which the quantity being followed falls by half. Read a low half-life as rapid decline. As to `CC(C)n1nc(-c2cnc(N)nc2-c2ccccc2)ccc1=O`, the Cmax in data set [1] came to 253 ng/mL. Further, the values for the half-life in data set [2], in data set [3] and in data set [6] were 24 min, 48 min and 42 min, respectively. In addition, the clearance was 34 mL/min/kg in data set [4] and 70.7 mL/min/kg in data set [5]. Besides, the hepatocyte CLint at 10 µM is 5 µL/min/1e6 cells in data set [7] and 10 µL/min/1e6 cells in [8]. Further, the dose excreted amounted to 1.1% in data set [9], 0.1% in [10], 0.1% in data set [13] and 0.1% in data set [14]. The Drug metabolism result with Mus musculus [11] and in the data set on Mus musculus [15] was “metabolite_detected” in each case. Also, the remaining at 2 h, 10 µM amounted to 58.4% at aldehyde oxidase [12] and 27.5% at aldehyde oxidase [16]. Moreover, the Retention_time in data set [17] is given as 20 min. Also, the fraction unbound in [18] was 0.246.
